In ChEMBL document CHEMBL3792314, “Synthesis, characterization and biological evaluation of benzothiazoles and tetrahydrobenzothiazoles bearing urea or thiourea moieties as vasorelaxants and inhibitors of the insulin releasing process” (Eur J Med Chem, 2016):
Blank lines part the entries; values can stand above or below the molecule they belong to.

Columns and labels:
Thoracic aorta [1] = assay: Vasorelaxant activity in Wistar rat endothelium-intact thoracic aortic rings assessed relaxation of 30 mM KCl-induced contraction; format: functional
Procedure, shortened: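 Endothelium-intact thoracic aortic rings from female Wistar rats (180–220 g), equilibrated 75 min under 1.8–2.0 g tension, pH 7.4, isometric force transducer. After stable 30 mM KCl plateau (about 15 min), cumulative addition at 1, 10, 30, 50, 100 µM, or 0.1–100 µM for some compounds. EC50 = concentration giving 50% relaxation; mean ± SEM of 4–6 experiments.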

Thoracic aorta [2] = assay: Vasorelaxant activity in Wistar rat endothelium-denuded thoracic aortic rings assessed relaxation of 30 mM KCl-induced contraction; format: functional
Thoracic aorta [3] = assay: Vasorelaxant activity in Wistar rat thoracic aortic rings assessed relaxation of 30 mM KCl-induced contraction in presence of KATP channel blocker glibenclamide; format: functional
Procedure, shortened: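 Female Wistar rat thoracic aorta rings under 1.8–2.0 g resting tension, pH 7.4. Glibenclamide 10 μM present continuously in bath. Contraction by 30 mM KCl, then cumulative compound addition. EC50 = concentration relaxing the KCl contraction by 50%. Mean ± SEM, n = 3–5.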

Thoracic aorta [4] = assay: Vasorelaxant activity in Wistar rat thoracic aortic rings assessed relaxation of 80 mM KCl-induced contraction; format: functional
Procedure, shortened: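 Female Wistar rat (180–220 g) thoracic aortic rings equilibrated 75 min at 1.8–2.0 g tension, pH 7.4. Depolarized with 80 mM KCl, then compounds added cumulatively. EC50 = concentration giving 50% relaxation of the 80 mM KCl contraction. Mean ± SEM, n = 4–5.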

[5] = Inhibition of glucose-induced insulin secretion from Wistar rat pancreatic islets assessed as residual insulin release at 50 uM after 90 mins by radioimmunological assay; format: functional, Pancreatic islet
Procedure, shortened: (§1)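 Islets from adult fed Wistar rats, groups of 10 from the same batch. Preincubated 30 min at 37°C in bicarbonate salt medium with 2.8 mM glucose and 0.5% dialysed albumin, gassed O2/CO2 95:5. Then incubated 90 min at 37°C with 16.7 mM glucose plus compound. Insulin measured by radioimmunoassay against rat insulin standard. Residual secretion expressed as % of drug-free 16.7 mM glucose control.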

[6] = Inhibition of glucose-induced insulin secretion from Wistar rat pancreatic islets assessed as residual insulin release at 10 uM after 90 mins by radioimmunological assay; format: functional, Pancreatic islet; procedure, shortened: as §1
[7] = Inhibition of glucose-induced insulin secretion from Wistar rat pancreatic islets assessed as residual insulin release at 1 uM after 90 mins by radioimmunological assay; format: functional, Pancreatic islet; procedure, shortened: as §1

EC50 (Thoracic aorta [1]): 13 µM | EC50 (Thoracic aorta [2]): 12.1 µM | EC50 (Thoracic aorta [3]): 23.3 µM | EC50 (Thoracic aorta [4]): 26.9 µM
SMILES: CC(C)(C)NC(=O)Nc1nc2ccc(Br)cc2s1
Activity [5]: 15.89% | Residual insulin secretion (% of glucose control) [6]: 77.97%

EC50 (Thoracic aorta [1]): > 100 µM
SMILES: N#Cc1ccc(NC(=S)Nc2nc3c(s2)CCCC3)cc1

EC50 (Thoracic aorta [1]): 2.11 µM | EC50 (Thoracic aorta [2]): 4.75 µM | EC50 (Thoracic aorta [3]): 19.6 µM | EC50 (Thoracic aorta [4]): 14.2 µM
SMILES: CCCCCNC(=O)Nc1nc2ccc([N+](=O)[O-])cc2s1

EC50 (Thoracic aorta [1]): > 100 µM
SMILES: CCc1ccc2nc(NC(=S)NCc3ccccc3)sc2c1

EC50 (Thoracic aorta [1]): 24.4 µM
SMILES: CCc1ccc2nc(NC(=O)NC(C)C)sc2c1

EC50 (Thoracic aorta [1]): 54.3 µM
SMILES: O=C(Nc1nc2ccc([N+](=O)[O-])cc2s1)Nc1ccc(C(F)(F)F)cc1Cl

EC50 (Thoracic aorta [1]): > 100 µM
SMILES: CC(C)NC(=S)Nc1nc2c(s1)CCCC2

EC50 (Thoracic aorta [1]): > 100 µM
SMILES: O=[N+]([O-])c1cccc(NC(=S)Nc2nc3c(s2)CCCC3)c1

EC50 (Thoracic aorta [1]): 14.8 µM
SMILES: CCCCCNC(=O)Nc1nc2ccc(C#N)cc2s1

EC50 (Thoracic aorta [1]): 2.78 µM | EC50 (Thoracic aorta [2]): 4.66 µM | EC50 (Thoracic aorta [3]): 15.6 µM | EC50 (Thoracic aorta [4]): 15 µM
SMILES: CC(C)(C)NC(=O)Nc1nc2ccc(C#N)cc2s1

EC50 (Thoracic aorta [1]): > 100 µM
SMILES: O=C(Nc1ccc(Cl)c(C(F)(F)F)c1)Nc1nc2c(s1)CCCC2

EC50 (Thoracic aorta [1]): 23.7 µM | EC50 (Thoracic aorta [2]): 23.2 µM | EC50 (Thoracic aorta [3]): > 100 µM | EC50 (Thoracic aorta [4]): > 100 µM
SMILES: CC1=Nc2ccc(Cl)cc2S(=O)(=O)N1 [DIAZOXIDE]
Activity [5]: 26.7% | Residual insulin secretion (% of glucose control) [6]: 73.9% | Residual insulin release (% of control) [7]: 87.5%

Second part, the molecule before the results:

SMILES: O=C(Nc1nc2ccccc2s1)Nc1ccc(C(F)(F)F)cc1Cl
EC50 (Thoracic aorta [1]): > 100 µM

SMILES: O=C(Nc1nc2ccc(Br)cc2s1)Nc1ccc(C(F)(F)F)cc1Cl
EC50 (Thoracic aorta [1]): > 100 µM

SMILES: Cc1ccc2nc(NC(=O)NC(C)C)sc2c1
EC50 (Thoracic aorta [1]): 18.5 µM

SMILES: CC(C)(C)NC(=O)Nc1nc2c(s1)CCCC2
EC50 (Thoracic aorta [1]): 75.2 µM

SMILES: O=C(Nc1ccc(Cl)cc1)Nc1nc2c(s1)CCCC2
EC50 (Thoracic aorta [1]): > 100 µM

SMILES: CCc1ccc2nc(NC(=O)NCc3ccccc3)sc2c1
EC50 (Thoracic aorta [1]): > 100 µM

SMILES: O=C(NCc1ccccc1)Nc1nc2ccc(Br)cc2s1
EC50 (Thoracic aorta [1]): 64.2 µM | Activity [5]: 17.85% | Residual insulin secretion (% of glucose control) [6]: 82.97%

SMILES: CC(C)NC(=O)Nc1nc2ccc([N+](=O)[O-])cc2s1
EC50 (Thoracic aorta [1]): 15.7 µM | EC50 (Thoracic aorta [2]): 17.8 µM | EC50 (Thoracic aorta [4]): 36.4 µM | Activity [5]: 8.52% | Residual insulin secretion (% of glucose control) [6]: 62.03%

SMILES: CC(C)(C)NC(=O)Nc1nc2ccc([N+](=O)[O-])cc2s1
EC50 (Thoracic aorta [1]): 10.8 µM | EC50 (Thoracic aorta [2]): 14.8 µM | EC50 (Thoracic aorta [3]): 19.5 µM | EC50 (Thoracic aorta [4]): 31 µM | Activity [5]: 11.77% | Residual insulin secretion (% of glucose control) [6]: 30.98% | Residual insulin release (% of control) [7]: 83.52%

SMILES: Cc1ccc2nc(NC(=S)NCc3ccccc3)sc2c1
EC50 (Thoracic aorta [1]): > 100 µM

SMILES: CCc1ccc2nc(NC(=O)Nc3ccc(C(F)(F)F)cc3Cl)sc2c1
EC50 (Thoracic aorta [1]): > 100 µM

SMILES: Cc1ccc2nc(NC(=S)NC3CCCCC3)sc2c1
EC50 (Thoracic aorta [1]): 52.1 µM

SMILES: CC(C)NC(=O)Nc1nc2c(s1)CCCC2
EC50 (Thoracic aorta [1]): 47.6 µM

SMILES: CC(C)NC(=O)Nc1nc2ccc(Br)cc2s1
EC50 (Thoracic aorta [1]): 22.8 µM

SMILES: N#Cc1ccc(NC(=O)Nc2nc3ccc(Br)cc3s2)cc1
EC50 (Thoracic aorta [1]): > 100 µM | Activity [5]: 10.68% | Residual insulin secretion (% of glucose control) [6]: 11.03% | Residual insulin release (% of control) [7]: 60.5%

SMILES: CCc1ccc2nc(NC(=S)Nc3cccc([N+](=O)[O-])c3)sc2c1
EC50 (Thoracic aorta [1]): > 100 µM

SMILES: CCc1ccc2nc(NC(=O)NC(C)(C)C)sc2c1
EC50 (Thoracic aorta [1]): 25.3 µM

SMILES: N#Cc1ccc(NC(=O)Nc2nc3c(s2)CCCC3)cc1
EC50 (Thoracic aorta [1]): > 100 µM

SMILES: CC(C)NC(=O)Nc1nc2ccccc2s1
EC50 (Thoracic aorta [1]): 35.5 µM

SMILES: CC(N/C(=N\C#N)Nc1ccncc1)C(C)(C)C (stereo not drawn) [PINACIDIL ANHYDROUS]
EC50 (Thoracic aorta [1]): 0.39 µM | EC50 (Thoracic aorta [3]): 8.02 µM | EC50 (Thoracic aorta [4]): 92.1 µM | Activity [5]: 88.8% | Residual insulin release (% of control) [7]: 97.7%
